KCNK9 block = human KCNK9 channel inhibition; B-score at 10 µM; HEK293 KCNK9, FluxOR thallium flux fluorescence; hits give low values; Q9NPC2; hit rate 1.2% among 310,000;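 active means ratio B-score over 3 SD below the library mean, with starting fluorescence within 5 SD of its mean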;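 further: negative B-score means less thallium flux so channel inhibition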
hERG protect = hERG (human) protection from proarrhythmic block | Q12809 | CHO-hERG, FluxOR thallium flux, dofetilide IC70 present | activation (rescue from dofetilide block), less the hit threshold, % at 10 µM | hit rate 0.51% among 310,000 | AID 1511;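 active means activation above the mean of controls blocked by dofetilide plus 5 SD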;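 further: thallium influx through hERG after potassium depolarization seen as dye fluorescence rise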
KCNQ1 act = human KCNQ1 channel potentiation or activation; P51787; CHO-K1 KCNQ1, thallium flux FluxOR fluorescence; hits give high values; B-score at 10 µM; hit rate 0.35% among 310,000; AID 2648;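 active means fluorescence ratio B-score, a plate-corrected score, at least three library SD, with initial intensity B-score within 5 SD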
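assay system = KCNQ1-transfected CHO-K1 cells | medium = assay buffer with matched DMSO | probe or stimulus = depolarizing K+/Tl+ stimulus, K2SO4 and Tl2SO4 each 12.5 mM in 5x stock | dosing = single dose | incubation = dye 90 min, compound 20 min, room temperature | detection = kinetic FluxOR fluorescence, 10 s baseline plus 110 s post-stimulus | evaluation = ratio B score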
KCNQ1 inh = blocks the human KCNQ1 potassium channel; P51787; CHO-K1 KCNQ1, FluxOR thallium flux fluorescence; hits give high values; B-score at 10 µM; hit rate 1.3% among 310,000; AID 2642;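 active means compounds whose thallium flux B-score, printed positive for inhibition, exceeds three library SD while starting fluorescence stays within three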;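 further: channel opened by potassium depolarization with thallium stimulus after 20 min compound exposure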
Kir21 block = inhibitors of mouse Kir2.1 inward-rectifier potassium channel; HEK293-Kir2.1, FluxOR thallium flux fluorescence; hits give low values; AID 1672; B-score at 10 µM; P35561; hit rate 0.85% among 310,000;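 active means fluorescence ratio B-score at or below minus 3 SD of library scores, with starting-brightness B-score within 2 SD, cut at about -4.2 in these data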;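 further: channel flux triggered by added potassium and thallium sulfate stimulus; B-score of peak minus minimum fluorescence over baseline after thallium stimulus; more negative B-score means stronger Kir2.1 block with less thallium influx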
Target sequence (P35561 whole entry, looked up): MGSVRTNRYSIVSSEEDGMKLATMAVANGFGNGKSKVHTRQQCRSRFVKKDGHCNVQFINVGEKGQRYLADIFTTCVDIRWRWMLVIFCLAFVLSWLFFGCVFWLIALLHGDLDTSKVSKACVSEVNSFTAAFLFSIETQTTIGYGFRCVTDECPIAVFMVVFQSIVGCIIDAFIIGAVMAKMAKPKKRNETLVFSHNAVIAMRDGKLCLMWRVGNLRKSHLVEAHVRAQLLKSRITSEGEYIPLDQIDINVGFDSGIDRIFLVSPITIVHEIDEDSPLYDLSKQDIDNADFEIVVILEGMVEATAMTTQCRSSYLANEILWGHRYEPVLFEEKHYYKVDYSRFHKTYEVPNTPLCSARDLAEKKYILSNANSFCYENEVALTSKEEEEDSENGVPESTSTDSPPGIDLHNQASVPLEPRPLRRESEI
KCNK3 inh = human KCNK3 channel inhibition, primary screen; O14649; CHO-KCNK3 thallium flux, FluxOR fluorescence; hits give low values; B-score at 10 µM; hit rate 0.84% among 340,000; AID 602410;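 active means B-score under library mean minus 4 SD, starting fluorescence ratio at most library mean plus 5 SD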;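 further: more negative B-score means stronger inhibition of thallium flux through KCNK3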
KCNK9 block conf = human KCNK9 inhibitor confirmation. inhibition, % at 10 µM. shares compounds with KCNK9 block. HEK293 KCNK9 cells, FluxOR thallium flux fluorescence. hit rate 43% among 4,900;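 active means thallium signal inhibited by more than 5 SD of the compound-free buffer control wells, on both duplicate plates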;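 further: 0% = assay buffer control wells without compound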
Kir21 sel = tests whether KCNK9 modulators also affect mouse Kir2.1; shares compounds with KCNK9 block; Kir2.1 cells, FluxOR thallium flux fluorescence; inhibition, % at 10 µM; hit rate 4% among 4,900; AID 492993;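 active means thallium signal drop more than 5 SD beyond the mean of the no-compound control wells, seen in both duplicate plates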;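 further: signal is fluorescence rise after thallium addition divided by baseline fluorescence; plate controls were assay buffer only for no effect and full block by chlorpromazine control for full effect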
KCNK9 uninduced = non-induced cell nonspecific activity of KCNK9 modulators | shares compounds with KCNK9 block | non-induced KCNK9-HEK293, FluxOR thallium flux | inhibition, % at 10 µM | hit rate 40% among 4,900 | AID 492997;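 active means thallium signal drop beyond 5 SD of the untreated control mean, on both duplicate plates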;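 further: plate controls were buffer only IC0 wells for no effect and SID17386958 at its maximal inhibitory level for full effect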
* = called active by the depositor. In the library only some 3.7% were active in any assay of this set; here they are far more common.

What do the screens show for `COc1ccc(NC(=O)CN(C)Cc2cccs2)cc1Cl`?
KCNK9 block: -12.8*; hERG protect: -11.8; KCNQ1 act: inactive; KCNQ1 inh: inactive; Kir21 block: -1.5; KCNK3 inh: -11.3*; KCNK9 block conf: 32.5%*; Kir21 sel: inactive; KCNK9 uninduced: 33.0%*

Results for C=CCc1ccc(O)c(-c2cc(CC=C)ccc2O)c1 ?
KCNK9 block: -16.5*; hERG protect: -11.8; KCNQ1 act: inactive; KCNQ1 inh: inactive; Kir21 block: -4.11; KCNK3 inh: inactive; KCNK9 block conf: 61.5%*; Kir21 sel: inactive; KCNK9 uninduced: inactive

What do the screens show for `COc1cccc(CCNC(=O)c2cc(COc3c(F)cccc3F)on2)c1`?
KCNK9 block: inactive; hERG protect: -11.7; KCNQ1 act: inactive; KCNQ1 inh: inactive; Kir21 block: 1.56; KCNK3 inh: inactive; KCNK9 block conf: inactive; Kir21 sel: inactive; KCNK9 uninduced: inactive

Results for COc1ccc(OC)c(/C=N/c2c(-c3ccc(O)c(OC)c3)nc3ccccn23)c1 ?
KCNK9 block: -13.7*; hERG protect: -5.9; KCNQ1 act: inactive; KCNQ1 inh: inactive; Kir21 block: 1.31; KCNK3 inh: inactive; KCNK9 block conf: inactive; Kir21 sel: inactive; KCNK9 uninduced: inactive

How did COc1ccc(Br)cc1C(=O)Nc1ccccc1-c1ccccc1 do in these assays?
KCNK9 block: -9.95*; hERG protect: -3.2; KCNQ1 act: inactive; KCNQ1 inh: inactive; Kir21 block: 1.99; KCNK3 inh: inactive; KCNK9 block conf: 52.0%*; Kir21 sel: inactive; KCNK9 uninduced: 42.0%*

Results for CN1CCN(CC(O)COc2ccc(Cl)cc2)CC1 (configuration not stated) ?
KCNK9 block: inactive; hERG protect: -4.4; KCNQ1 act: inactive; KCNQ1 inh: inactive; Kir21 block: -1.61; KCNK3 inh: inactive

What do the screens show for `COc1ccccc1NC(=O)Nc1c(C)nn(C)c1C`?
KCNK9 block: inactive; hERG protect: -8.0; KCNQ1 act: inactive; KCNQ1 inh: inactive; Kir21 block: -0.1; KCNK3 inh: inactive

How did CCOC(=O)c1c(C)[nH]c(C(=O)COC(=O)C2(C)CC2(Cl)Cl)c1C (configuration not stated) do in these assays?
KCNK9 block: -17.4*; hERG protect: -6.9; KCNQ1 act: inactive; KCNQ1 inh: inactive; Kir21 block: -0.55; KCNK3 inh: inactive; KCNK9 block conf: inactive; Kir21 sel: inactive; KCNK9 uninduced: inactive

Results for CC1=NN(c2ccccc2)C(=O)/C1=C/c1ccc(-c2ccc(C)c(C(=O)O)c2)o1 ?
KCNK9 block: inactive; hERG protect: 16.1*; KCNQ1 act: inactive; KCNQ1 inh: inactive; Kir21 block: -0.1; KCNK3 inh: inactive; KCNK9 block conf: inactive; Kir21 sel: inactive; KCNK9 uninduced: inactive

What do the screens show for `c1cc2c(cc1Nc1nc(-c3ccc4c(c3)OCO4)cs1)OCCO2`?
KCNK9 block: inactive; hERG protect: -13.0; KCNQ1 act: inactive; KCNQ1 inh: inactive; Kir21 block: 0.1; KCNK3 inh: inactive

How did Cc1nnc(NC(=O)CCC(=O)N2CCN(S(=O)(=O)c3cc([N+](=O)[O-])ccc3C)CC2)s1 do in these assays?
KCNK3 inh: inactive

What do the screens show for `CCN(CC)CCN(C(=O)c1ccc(Br)s1)c1nc2cc3c(cc2s1)OCCO3`?
KCNK9 block: inactive; hERG protect: -19.8; KCNQ1 act: inactive; KCNQ1 inh: inactive; Kir21 block: 1.15; KCNK3 inh: inactive

How did Cc1ccc(-c2nc3cnccn3c2Nc2ccc3c(c2)OCO3)cc1 do in these assays?
KCNK9 block: -8.57*; hERG protect: -6.7; KCNQ1 act: inactive; KCNQ1 inh: inactive; Kir21 block: -2.41; KCNK3 inh: inactive; KCNK9 block conf: 44.5%*; Kir21 sel: inactive; KCNK9 uninduced: inactive

What do the screens show for `Cc1ccc(C(=O)C(OC(=O)CN2C(=O)c3ccccc3C2=O)c2ccccc2)cc1C` (configuration not stated)?
KCNK9 block: inactive; hERG protect: -4.2; KCNQ1 act: inactive; KCNQ1 inh: inactive; Kir21 block: 0.58; KCNK3 inh: inactive

Results for CC1=NN(c2ccc(C(=O)O)cc2)C(=O)/C1=C/c1ccc(-c2ccccc2F)o1 ?
KCNK9 block: inactive; hERG protect: -7.5; KCNQ1 act: inactive; KCNQ1 inh: inactive; Kir21 block: 1.16; KCNK3 inh: inactive; KCNK9 block conf: inactive; Kir21 sel: inactive; KCNK9 uninduced: inactive

What do the screens show for `Cc1ccc(O)c(C(=O)c2cc(C#N)c(=O)n(Cc3ccccc3)c2)c1`?
KCNK9 block: inactive; hERG protect: -2.6; KCNQ1 act: inactive; KCNQ1 inh: inactive; Kir21 block: 0.49; KCNK3 inh: inactive

How did Cc1ccc2c(c1)N(CC(=O)Nc1ncccc1C)C(=O)C(C(C)C)O2 (configuration not stated) do in these assays?
KCNK9 block: inactive; hERG protect: -2.6; KCNQ1 act: inactive; KCNQ1 inh: inactive; Kir21 block: -0.39; KCNK3 inh: inactive

How did COc1ccccc1CN(C)CC(=O)Nc1ccc(Cl)cc1C(F)(F)F do in these assays?
KCNK9 block: -14.3*; hERG protect: -9.8; KCNQ1 act: inactive; KCNQ1 inh: inactive; Kir21 block: -3.51; KCNK3 inh: inactive; KCNK9 block conf: 49.0%*; Kir21 sel: inactive; KCNK9 uninduced: 42.5%*

How did Cc1nn(-c2cc(C(F)(F)F)ccc2Cl)c2nc(C(Cl)(Cl)Cl)[nH]c(=O)c12 do in these assays?
KCNK9 block: inactive; hERG protect: -4.2; KCNQ1 act: inactive; KCNQ1 inh: inactive; Kir21 block: 0.54; KCNK3 inh: inactive; KCNK9 block conf: inactive; Kir21 sel: inactive; KCNK9 uninduced: inactive

What do the screens show for `CC(C)CCNC(=O)[C@H](CSCc1ccccc1)N1Cc2ccccc2C1=O`?
KCNK9 block: inactive; hERG protect: -8.7; KCNQ1 act: inactive; KCNQ1 inh: inactive; Kir21 block: 0.38; KCNK3 inh: inactive; KCNK9 block conf: inactive; Kir21 sel: inactive; KCNK9 uninduced: inactive

Results for C=C[C@]12CC[C@H](OC(C)=O)CC1=CCC1C2CC[C@@]2(C)C1CCC21OCCO1 (some centres not stated) ?
KCNK3 inh: inactive

High-throughput results as filed in PubChem.
